Published values of several laboratories.
Lines come from different studies, so protocols differ.
rep papain-like protease: Replicase polyprotein 1ab, papain-like protease (rep, Porcine epidemic diarrhea virus, UniProt P0C6Y4)
SLC6A4: Sodium-dependent serotonin transporter (SLC6A4, Homo sapiens, UniProt P31645)
DRD1: D(1A) dopamine receptor (DRD1, Homo sapiens, UniProt P21728)

SMILES | target | test | conditions | inhibition
Cn1c(C(=O)NCc2cc(O)c(O)c(Br)c2)cc2ccccc21 | rep papain-like protease | enzyme activity, inhibitor, FRET | 10 µM | 86.3%
CCOC(=O)[C@@]12C[C@@H]1[C@@H](n1cnc3c(NC4CC4)nc(C#Cc4ccc(Cl)s4)nc31)[C@H](O)[C@@H]2O | SLC6A4 | ligand displacement, radioligand | 10 µM | 15%
Cc1cc(O)c(-c2ccc([C@@H](C)CN(C)C)cc2)c2c1[nH]c(=O)c1sccc12 | STE20-related kinase adapter protein alpha (STRADA, Homo sapiens, UniProt Q7RTN6) | enzyme activity, inhibitor | 0.1 µM | 14.8%
NC/C(=C\F)COc1cccc(Cn2c(=S)[nH]c(=O)c3[nH]cnc32)c1 | DRD1 | ligand displacement, radioligand | 10 µM | < 50%
CNC(=O)[C@@]12C[C@@H]1[C@@H](n1cnc3c(Nc4ccccc4)nc(C#Cc4ccc(Cl)s4)nc31)[C@H](O)[C@@H]2O | SLC6A4 | ligand displacement, radioligand | 10 µM | 11%
CC(C)C(C(=O)NCc1cc(O)c(O)c(Br)c1)c1ccc(Cl)cc1 (stereo not drawn) | Replicase polyprotein 1ab, main protease (rep, Porcine epidemic diarrhea virus, UniProt P0C6Y4) | enzyme activity, inhibitor, FRET | 10 µM | 41.9%
OC[C@@]12C[C@@H]1[C@@H](n1cnc3c(NC(C4CCC4)C4CCC4)nc(C#Cc4ccc(Cl)s4)nc31)[C@H](O)[C@@H]2O | SLC6A4 | ligand displacement, radioligand | 10 µM | 15%
O=C(NCc1cc(O)c(O)c(Br)c1)c1cccc(CCl)c1 | rep papain-like protease | enzyme activity, inhibitor, FRET | 10 µM | 103%
Cc1cc(F)cc2c(CCC(=O)N[C@@H]3C(=O)NC[C@H]3O)c(-c3ccc(F)cc3)[nH]c12 | SLC6A4 | cell-free assay | 10 µM | 8%
COc1cc(CNC(=O)c2cccc(OC(C)=O)c2C)cc(Br)c1OC | rep papain-like protease | enzyme activity, inhibitor, FRET | 10 µM | 14.1%
C#Cc1cc(-c2cc(Nc3nc(N[C@@H](C)c4ccc(F)cn4)ncc3Cl)n[nH]2)ccc1C=O | Rhodopsin kinase GRK7 (GRK7, Homo sapiens, UniProt Q8WTQ7) | enzyme activity, inhibitor | 0.2 µM | 63%
CCOC(=O)[C@@]12C[C@@H]1[C@@H](n1cnc3c(NCCCCc4ccccc4)nc(C#Cc4ccc(Cl)s4)nc31)[C@H](O)[C@@H]2O | SLC6A4 | ligand displacement, radioligand | 10 µM | 16%
O=C(NCc1cc(O)c(O)c(Br)c1)c1ccc2ccccc2n1 | rep papain-like protease | enzyme activity, inhibitor, FRET | 10 µM | 45.5%
CCOC(=O)[C@@]12C[C@@H]1[C@@H](n1ccc3c(NCCCCCCCc4ccccc4)nc(C#Cc4ccccc4)nc31)[C@H](O)[C@@H]2O | SLC6A4 | ligand displacement, radioligand | 10 µM | 32%
CCN1/C(=C/C(C)=O)Sc2ccc(F)cc21 | DRD1 | ligand displacement, radioligand | 10 µM | 7.04%
